Hits are enriched below; roughly 2.8% of the tested compounds scored in any of these assays.
GRIN3A LBD mod: binders of NR3A ligand-binding domain, primary screen, biophysical, differential scanning fluorimetry, uHTS; Glutamate receptor ionotropic, NMDA 3A (GRIN3A) ligand-binding domain; NR3A LBD differential scanning fluorimetry, Tm shift; 0% = protein alone, 100% = glycine-bound protein; Tm shift relative to glycine control, % at 25 µM; 340,000 compounds, 2.5% hits;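 active = melting temperature shift of at least 10% of the positive control shift, at one fixed dose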
T cell HTS: modulators of CD8 T cell-vesicle binding, primary screen, mouse 2C CD8+ T cells, flow cytometry; 2C CD8+ T cell-vesicle binding; hits give low values; 330,000 compounds, 0.068% hits; AID 2052, 2009; response (vesicle binding), % at 7 µM;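 active = response, share of CD8 T cells binding vesicles, and their 90th percentile fluorescence all below set limits, cut at about 80% in these data, passing the limit was not always enough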;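 note: values below 100% mean blocked vesicle binding to the CD8+ T cells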
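Benchmarks: naked versus QL9-loaded vesicles / Assay system: purified 2C TCR transgenic mouse naive CD8+ T cells / Technique: high-throughput flow cytometry with anti-B7-1 and anti-CD8 staining / Timing: Cell–vesicle co-incubation 1.5 h at 37 °C, staining 20 min on ice / Read-out: percent CD8+ FL2 mean versus row control / Probe or stimulus: QL9-loaded Drosophila micro-vesicles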
JMJD2C inh: inhibitors of GASC-1 histone demethylase, primary screen, biochemical, fluorescence, DELFIA europium. GST-JMJD2C(1-420) H3K9me3 demethylation. inhibition, % at 2.35 µM. 330,000 compounds, 0.069% hits;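 active = more than half of a compound's replicate wells show inhibition beyond 50%, single wells judged on their own value; inconclusive = some, but no more than half, of replicates pass 50% inhibition; inactive = no replicate passes 50% inhibition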;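 note: signal counts dimethyl H3K9 product captured on neutravidin plate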
Target sequence (Q9H3R0 1-420 limits assumed): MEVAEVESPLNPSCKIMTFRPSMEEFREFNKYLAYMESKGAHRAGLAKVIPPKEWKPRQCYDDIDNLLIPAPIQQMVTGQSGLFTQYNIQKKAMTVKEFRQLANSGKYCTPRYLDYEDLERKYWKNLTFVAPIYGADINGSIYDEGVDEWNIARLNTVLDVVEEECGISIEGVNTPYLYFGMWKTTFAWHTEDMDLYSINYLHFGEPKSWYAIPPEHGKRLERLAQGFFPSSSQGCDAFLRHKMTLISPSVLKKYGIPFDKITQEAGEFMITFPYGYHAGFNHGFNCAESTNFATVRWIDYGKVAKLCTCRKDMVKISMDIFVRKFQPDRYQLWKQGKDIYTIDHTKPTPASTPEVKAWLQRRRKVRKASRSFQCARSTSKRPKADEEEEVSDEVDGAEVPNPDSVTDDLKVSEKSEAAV
Rtt109 HAT inh: inhibitors of C. albicans Rtt109/Vps75 HAT, primary screen, biochemical, ThioGlo CoA-SH fluorescence, plate reader; Histone acetyltransferase RTT109 (Candida albicans (strain SC5314 / ATCC MYA-2876)), …; purified Rtt109/Vps75, 4 h; inhibition, % at 34.9 µM; 330,000 compounds, 0.16% hits; AID 540336, 2011;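 active = inhibition of at least 50% in every replicate; inconclusive = best replicate reaches 50% inhibition but some replicates fall short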
Large screens that a line does not name were inactive.

O=c1[nH]c(=O)n(CC2CCCO2)c(O)c1/C=C1\C=Nc2ccccc21 (stereo not drawn)	none
O=c1[nH]c(=S)n(-c2ccccc2F)c(O)c1C=NCc1ccco1	GRIN3A LBD mod 14
O=[N+]([O-])c1ccc(N2CCCCCC2)c2ncccc12	GRIN3A LBD mod 21
Cc1nc2ccc(Cl)cc2c(=O)n1-c1ccccc1Cl	none
CCN1CCOC(c2ccccc2)C1 (stereo not drawn)	none (no result: T cell HTS, JMJD2C inh)
N=C(N)c1c(O)n(C2CCCCC2)c(=O)n(C2CCCCC2)c1=O	GRIN3A LBD mod 18
CCOC(=O)c1[nH]c(C)c(C(=O)N2CCC3(CC2)OCCO3)c1C	none
CCN(CC)CCCN=Cc1c(O)n(-c2ccccc2F)c(=O)[nH]c1=O	none
Cn1ncnc2c(=O)n(C)c(=O)nc1-2	JMJD2C inh 81
COC(=O)C1=C(N)Oc2c(c(=O)oc3ccccc23)[C@]12C(=O)N(C)c1ccccc12	GRIN3A LBD mod 17
CCOC(=O)C1=CC(=C2C(=O)N(CC)C(=S)N(CC)C2=O)c2ccccc2O1	JMJD2C inh 53 (no result: Rtt109 HAT inh)
COP(=O)(C#Cc1ccccc1)C(O)c1ccc(Br)cc1 (stereo not drawn)	none
CCC(C)NC(=O)c1c(N)n(CC2CCCO2)c2nc3ccccc3nc12 (stereo not drawn)	none
ClCCN(CCCl)c1ccc(-n2cnc3c(Cl)ncnc32)cc1	none (no result: T cell HTS, JMJD2C inh)
COc1ccccc1N1CCN(CCc2c[nH]c3cc4c(cc23)OCO4)CC1	none (no result: T cell HTS, JMJD2C inh)
CN(C)C(=S)SSC(=S)N(C)C	GRIN3A LBD mod 19, Rtt109 HAT inh 154
CN1C(=O)C(Cc2cccc3ccccc23)C(=O)N(C)C1=O	none
COc1ccccc1N1C(=O)NC(=O)C2(Cc3cc(C)ccc3N(C)C2)C1=O (stereo not drawn)	none
C[C@]12CCC3C(CC[C@H]4C[C@H](O)CC[C@]34C)C1C[C@@H](O)[C@H]2O (stereo partly drawn)	none (no result: T cell HTS, JMJD2C inh, Rtt109 HAT inh)
COc1ccc(CCNC(=O)c2c(N)n(CCN3CCOCC3)c3nc4ccccc4nc23)cc1	none
C[N+](C)(C)CC(=O)O	GRIN3A LBD mod 13 (no result: JMJD2C inh)
C=C1C(O)[C@@H]2O[C@]3(CC[C@H](/C=C/C(C)[C@@H]4CC(C)=CC5(O[C@H](C[C@@](C)(O)C(=O)O)CCC5O)O4)O3)CC[C@H]2O[C@@H]1C(O)CC(C)[C@H]1OC2(CCCCO2)CCC1C (stereo partly drawn)	GRIN3A LBD mod 13 (no result: JMJD2C inh, Rtt109 HAT inh)
CCC(CC)N1CCN(C(=O)Cc2ccccc2)CC1	none
CCCC(CCC)C(=O)OC[N+](C)(C)CCOC(=O)C(O)(c1ccccc1)C1CCCC1 (stereo not drawn)	Rtt109 HAT inh 57
CCN(CC)c1ccc(/C=C2/C(=O)NC(=O)N(CC3CCCO3)C2=O)cc1 (stereo not drawn)	none
COC(=O)C1=C(c2ccc(S(C)(=O)=O)cc2)C[C@@H]2CC[C@H]1N2C(=O)NCCCOC(C)C	none
Cc1ccc(OP2(=O)Nc3cc(C)c(C)cc3S2)cc1 (stereo not drawn)	none (no result: T cell HTS, JMJD2C inh)
c1ccc2c(c1)[nH]c1cnccc12	GRIN3A LBD mod 14
O=C(Nc1cccc(C(F)(F)F)c1)c1cccn(Cc2ccc3c(c2)OC(F)(F)O3)c1=O	GRIN3A LBD mod 25
C=CCn1c(O)c(C(C)=Nc2cccc(C(F)(F)F)c2)c(=O)[nH]c1=O	GRIN3A LBD mod 12
COc1ccc(-c2cc(=NCC(=O)O)c3ccccc3o2)cc1	GRIN3A LBD mod 13 (no result: Rtt109 HAT inh)
COC(=O)C1=C(N)OC(C)=C(C(C)=O)C12C(=O)N(C)c1ccccc12 (stereo not drawn)	none
CCN(CC)CCCN=Cc1c(O)n(-c2cccc(C)c2C)c(=O)[nH]c1=O	GRIN3A LBD mod 11
CC[C@H](C)[C@@H]1O[C@@]2(C=CC1C)CC1C[C@@H](CC=C(C)C(O[C@H]3CC(OC)C(O[C@H]4CC(OC)C(O)C(C)O4)C(C)O3)C(C)C=CC=C3CO[C@@H]4C(O)C(C)=C[C@@H](C(=O)O1)[C@]34O)O2 (stereo partly drawn)	none (no result: GRIN3A LBD mod, JMJD2C inh, Rtt109 HAT inh)
COc1cc(CC2C(=O)N(C)C(=O)N(C)C2=O)ccc1OCc1ccccc1	JMJD2C inh 52
O=C1NC(=O)C(C(CC(=O)c2ccccc2)c2ccccc2)C(=O)N1 (stereo not drawn)	JMJD2C inh 53
CCOc1ccc(NC(=O)c2ccc(NC(=O)COC(=O)Cc3ccccc3)cc2)cc1	GRIN3A LBD mod 17
O=C(N/N=C/c1c(O)n(C2CCCCC2)c(=S)[nH]c1=O)c1ccccc1O	GRIN3A LBD mod 22
